Source: article PMC5080318 (Cancer Chemotherapy and Pharmacology, 2016)
Where two headings read alike, the source gives them in different places. Marks after values point to notes of the source that are not given here.

Columns and labels:
[1] = tested on: solid tumors and hematological malignancies; settings: cited from earlier work; for antitumor activity: phase I trials, solid tumors and hematological malignancies
[2] = tested on: phosphorylated histone H3 (pHH3); settings: in vitro; cited from earlier work
[3] = tested on: xenograft models of human non-small cell lung cancer, colon carcinoma, and pancreas carcinoma; settings: cited from earlier work
tumor cell lines = settings: 48 h following treatment; cited from earlier work
[4] = tested on: patients with advanced solid tumors; assay: phase I dose escalation: DLT and MTD; assay type: in vivo
[5] = phase I pharmacokinetics, plasma and urine; assay type: in vivo, human; settings: for mean terminal half-life: range over doses
[6] = tested on: HCT 116 colorectal cancer model; settings: preclinical models; ref Boehringer Ingelheim; data on file; cited from earlier work
[7] = tested on: caspase-cleaved cytokeratin-18 (CK-18); assay: plasma caspase-cleaved CK-18; assay type: in vivo, human; settings: both schedules
In short: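 Plasma was drawn pre-dose and at 48, 72 and 120 h after the first two 24-h IV infusions in each schedule: Days 1 and 15 of a 4-week cycle, or Day 1 of a 3-week cycle. Further samples were taken pre-dose and at 120 h post-dose up to Cycle 6. Caspase-cleaved CK-18 was quantified by validated ELISA.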

[8] = tested on: patients with advanced solid tumors; settings: in vivo
[9] = tested on: patients with advanced solid tumors; assay: phase I safety: adverse events
[10] = tested on: alpha-1-acid glycoprotein (AGP); settings: preclinical; ref Boehringer Ingelheim, data on file; cited from earlier work
advanced solid tumors = assay: antitumor activity; assay type: in vivo, human
[11] = tested on: acute myeloid leukemia (AML); settings: cited from earlier work; for complete response rate / febrile neutropenia / stomatitis: randomized phase II trial, elderly patients with AML
[12] = tested on: patients with advanced solid tumors; settings: cited from earlier work

SMILES: O=C(Nc1c[nH]nc1-c1nc2ccc(CN3CCOCC3)cc2[nH]1)NC1CC1 [AT9283]
- antitumor activity [1]: limited antitumor activity

SMILES: CC(C)NC(=O)[C@H]1CCC[C@H]1Nc1nc(Nc2ccc(C(=O)N(C)C3CCN(C)CC3)cc2)ncc1C(F)(F)F [BI 811283]
- time of treatment until pHH3 was reduced [2]: ≤ 1 h
- pHH3 in xenograft models ([3]; marker of Aurora B kinase inhibition): decrease in pHH3
- effect on tumor growth in xenograft models ([3]; tumor regression in some cases): dose-dependent inhibition of tumor growth
- polyploidy, share of cells (tumor cell lines): up to 80%
- Patients with DLT ([4]; schedule A, 5 mg, n 3, first cycle): 0
- Patients with DLT ([4]; schedule A, 10 mg, n 7, first cycle): 1
- Patients with DLT ([4]; schedule A, 13.5 mg, n 3, first cycle): 0
- Patients with DLT ([4]; schedule A, 18 mg, n 3, first cycle): 0
- Patients with DLT ([4]; schedule A, 24 mg, n 4, first cycle): 0
- Patients with DLT ([4]; schedule A, 32 mg, n 3, first cycle): 0
- Patients with DLT ([4]; schedule A, 43 mg, n 5, first cycle): 0
- Patients with DLT ([4]; schedule A, 58 mg, n 3, first cycle): 0
- Patients with DLT ([4]; schedule A, 78 mg, n 7, first cycle): 1
- Patients with DLT ([4]; schedule A, 105 mg, n 6, first cycle): 1
- Patients with DLT ([4]; schedule A, 125 mg (MTD), n 16 incl. expansion cohort, first cycle): 1
- Patients with DLT ([4]; schedule A, 140 mg, n 3, first cycle): 2
- maximum tolerated dose (MTD) ([4]; schedule A: 24-h infusion Days 1 and 15 of a 4-week cycle): 125 mg
- Patients with DLT ([4]; schedule B, 13.5 mg, n 3, first cycle): 0
- Patients with DLT ([4]; schedule B, 18 mg, n 3, first cycle): 0
- Patients with DLT ([4]; schedule B, 24 mg, n 3, first cycle): 0
- Patients with DLT ([4]; schedule B, 32 mg, n 4, first cycle): 0
- Patients with DLT ([4]; schedule B, 43 mg, n 3, first cycle): 0
- Patients with DLT ([4]; schedule B, 58 mg, n 3, first cycle): 0
- Patients with DLT ([4]; schedule B, 78 mg, n 3, first cycle): 0
- Patients with retrospectively identified potential DLT ([4]; schedule B, 105 mg, n 6): 2
- Patients with DLT ([4]; schedule B, 105 mg, n 6, first cycle): 1^c
- Patients with retrospectively identified potential DLT ([4]; schedule B, 125 mg, n 3): 1
- Patients with DLT ([4]; schedule B, 125 mg, n 3, first cycle): 0^c
- Patients with DLT ([4]; schedule B, 150 mg, n 3, first cycle): 0
- Patients with retrospectively identified potential DLT ([4]; schedule B, 180 mg, n 3): 1
- Patients with DLT ([4]; schedule B, 180 mg, n 3, first cycle): 0^c
- Patients with DLT ([4]; schedule B, 230 mg, second cohort n 3 (after 300 mg), first cycle): 0
- Patients with DLT ([4]; schedule B, 270 mg, n 5, first cycle): 2
- Patients with DLT ([4]; schedule B, 300 mg, n 3, first cycle): 2
- maximum tolerated dose (MTD) ([4]; schedule B: 24-h infusion Day 1 of a 3-week cycle): 230 mg
- exposure to total BI 811283 (bound and unbound) in patients with higher AGP plasma concentrations ([5]; human, in vivo): trend toward increased exposure
- time to maximum plasma concentration after start of infusion ([5]; human, in vivo, iv): 20 to 24 h
- Cmax and AUC0–∞ versus dose ([5]; in vivo): increased in a dose-dependent manner
- fraction excreted in urine ([5]; in vivo): 4 to 12 % of the administered dose
- time after end of infusion in which most of the compound was eliminated ([5]; in vivo): ≤ 6 h
- mean terminal half-life ([5]; schedule A): 11.4 to 30.5 h
- mean terminal half-life ([5]; schedule B): 10.1 to 27.0 h
- antitumor activity of weekly and 2-weekly 24-h continuous infusion [6]: similarly strong antitumor activity
- level of caspase-cleaved CK-18 in plasma after infusion [7]: no consistent trend
- drug-related Alopecia, grade All [8]: 11 (17.5) n (%)
- drug-related Fatigue, grade ≥3 [8]: 1 (1.7) n (%)
- drug-related Nausea, grade ≥3 [8]: 1 (1.6) n (%)
- drug-related alopecia, patients [8]: 19.8%
- drug-related decreased appetite, patients [8]: 14.9%
- drug-related diarrhea, patients [8]: 16.5%
- drug-related fatigue, patients [8]: 31.4%
- drug-related leukopenia, patients [8]: 28.9%
- drug-related nausea, patients [8]: 24.0%
- drug-related neutropenia, patients [8]: 33.1%
- deaths considered related to the study treatment ([9]; 22 patients with fatal AEs): None
- drug-related Alopecia, grade All ([9]; Schedule B, Total (N = 58)): 12 (20.7) n (%)
- patients with SAEs regarded as drug related ([9]; all patients): Thirteen
- patients with fatal AEs ([9]; all patients, n = 22): 18.2%
- patients with serious AEs (SAEs) ([9]; all patients, n = 61): 50.4%
- drug-related SAE febrile neutropenia ([9]; all patients, most common drug-related SAE): seven
- patients with SAEs regarded as drug related ([9]; schedule A, n = 3): 4.8%
- patients with fatal AEs ([9]; schedule A, n = 10): 15.9%
- patients with serious AEs (SAEs) ([9]; schedule A, n = 33): 52.4%
- patients with SAEs regarded as drug related ([9]; schedule B, n = 10): 17.2%
- patients with fatal AEs ([9]; schedule B, n = 12): 20.7%
- patients with serious AEs (SAEs) ([9]; schedule B, n = 28): 48.3%
- protein binding [10]: dependent on the plasma concentrations of alpha-1-acid glycoprotein (AGP)
- best overall response SD, share of patients (advanced solid tumors; both treatment schedules): approximately 30%
- objective response (advanced solid tumors; either treatment schedule): No patients

SMILES: Nc1ccn([C@@H]2O[C@H](CO)[C@@H](O)[C@@H]2O)c(=O)n1 [LDAC, cytosine arabinoside]
- complete response rate [11]: 11.5%
- febrile neutropenia [11]: 19%
- stomatitis [11]: 15%

SMILES: O=C(O)c1ccc(Nc2ncc3c(n2)-c2ccc(Cl)cc2C(c2c(F)cccc2F)=NC3)cc1 [MLN8054]
- dose-limiting toxicities [12]: DLTs of liver enzyme elevations were observed

SMILES: CC(=O)NCC(=O)N1[C@@H]2CC[C@H]1c1ccc(Nc3ncc(C(F)(F)F)c(NC4CCC4)n3)cc12 [PF-03814735]
- antitumor activity [1]: limited antitumor activity

SMILES: COc1cc(Nc2ncc3c(n2)-c2ccc(Cl)cc2C(c2c(F)cccc2OC)=NC3)ccc1C(=O)O [alisertib]
- clinical activity ([1]; phase II study, preliminary evidence): durable disease control in multiple cancer types

SMILES: CCN(CCCOc1ccc2c(Nc3cc(CC(=O)Nc4cccc(F)c4)n[nH]3)ncnc2c1)CCOP(=O)(O)O [barasertib]
- clinical activity ([1]; advanced solid tumors): limited activity in solid tumors
- response rate ([11]; in combination with low-dose cytosine arabinoside (LDAC), AML): 45%
- hematological response rate ([11]; monotherapy, phase I/II trials, AML): 19–25%
- complete response rate [11]: 35.4%
- febrile neutropenia [11]: 67%
- stomatitis [11]: 71%

SMILES: CO[C@@H](C(=O)N1Cc2n[nH]c(NC(=O)c3ccc(N4CCN(C)CC4)cc3)c2C1)c1ccccc1 [danusertib]
- clinical activity ([1]; advanced hematological malignancies): promising clinical activity
- clinical activity ([1]; phase I/II studies in advanced solid tumors): limited activity
